Assay results from ChEMBL document CHEMBL2057083, “Development of new carbon-11 labelled radiotracers for imaging GABAA- and GABAB-benzodiazepine receptors” (Bioorg Med Chem, 2012).

Columns and labels:
[1] = Lipophilicity, log D in octanol/buffer at pH 7.4 by shake-flask method
Thalamus [2] = experiment: Biodistribution in Sprague-Dawley rat thalamus at 37 MBq, iv measured 5 mins post injection; assay type: ADME, organism-based; conditions: in vivo
How it was run: (§1)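 Conscious rats received the radiotracer by tail-vein injection and were killed by decapitation at the stated time. Brains were removed, and regions were excised, blotted, weighed and counted for radioactivity. Uptake is given as decay-corrected %ID/g.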

Rattus norvegicus [3] = experiment: Biodistribution in Sprague-Dawley rat cortex (rest) at 37 MBq, iv measured 2 mins post injection; assay type: ADME, organism-based; conditions: in vivo
Rattus norvegicus [4] = experiment: Biodistribution in Sprague-Dawley rat cortex (rest) at 37 MBq, iv measured 15 mins post injection; assay type: ADME, organism-based; conditions: in vivo, 0.25 h
Hippocampus [5] = experiment: Biodistribution in Sprague-Dawley rat hippocampus at 37 MBq, iv measured 2 mins post injection; assay type: ADME, organism-based; conditions: in vivo
Rattus norvegicus [6] = experiment: Biodistribution in Sprague-Dawley rat cortex (front) at 37 MBq, iv measured 2 mins post injection; assay type: ADME, organism-based; conditions: in vivo
Rattus norvegicus [7] = experiment: Biodistribution in Sprague-Dawley rat cortex (front) at 37 MBq, iv measured 60 mins post injection; assay type: ADME, organism-based; conditions: in vivo, 1 h
Rattus norvegicus [8] = experiment: Biodistribution in Sprague-Dawley rat hipothalamus at 37 MBq, iv measured 30 mins post injection; assay type: ADME, organism-based, Hypothalamus; conditions: in vivo, 0.5 h; how it was run: as §1
Rattus norvegicus [9] = experiment: Biodistribution in Sprague-Dawley rat cortex (rest) at 37 MBq, iv measured 30 mins post injection; assay type: ADME, organism-based; conditions: in vivo, 0.5 h
Rattus norvegicus [10] = experiment: Biodistribution in Sprague-Dawley rat cortex (front) at 37 MBq, iv measured 5 mins post injection; assay type: ADME, organism-based; conditions: in vivo
Thalamus [11] = experiment: Biodistribution in Sprague-Dawley rat thalamus at 37 MBq, iv measured 15 mins post injection; assay type: ADME, organism-based; conditions: in vivo, 0.25 h; how it was run: as §1
Blood [12] = experiment: Biodistribution in Sprague-Dawley rat blood at 37 MBq, iv measured 60 mins post injection; assay type: ADME, organism-based; conditions: in vivo, 1 h
Rattus norvegicus [13] = experiment: Biodistribution in Sprague-Dawley rat cortex (front) at 37 MBq, iv measured 30 mins post injection; assay type: ADME, organism-based; conditions: in vivo, 0.5 h
Rattus norvegicus [14] = experiment: Biodistribution in Sprague-Dawley rat hipothalamus at 37 MBq, iv measured 60 mins post injection; assay type: ADME, organism-based, Hypothalamus; conditions: in vivo, 1 h; how it was run: as §1
Brain [15] = experiment: Biodistribution in Sprague-Dawley rat rest of brain at 37 MBq, iv measured 15 mins post injection; assay type: ADME, organism-based; conditions: in vivo, 0.25 h
Hippocampus [16] = experiment: Biodistribution in Sprague-Dawley rat hippocampus at 37 MBq, iv measured 15 mins post injection; assay type: ADME, organism-based; conditions: in vivo, 0.25 h
Rattus norvegicus [17] = experiment: Biodistribution in Sprague-Dawley rat hipothalamus at 37 MBq, iv measured 5 mins post injection; assay type: ADME, organism-based, Hypothalamus; conditions: in vivo; how it was run: as §1
Blood [18] = experiment: Biodistribution in Sprague-Dawley rat blood at 37 MBq, iv measured 2 mins post injection; assay type: ADME, organism-based; conditions: in vivo
Striatum [19] = experiment: Biodistribution in Sprague-Dawley rat striatum at 37 MBq, iv measured 15 mins post injection; assay type: ADME, organism-based; conditions: in vivo, 0.25 h
Striatum [20] = experiment: Biodistribution in Sprague-Dawley rat striatum at 37 MBq, iv measured 30 mins post injection; assay type: ADME, organism-based; conditions: in vivo, 0.5 h
Hippocampus [21] = experiment: Biodistribution in Sprague-Dawley rat hippocampus at 37 MBq, iv measured 5 mins post injection; assay type: ADME, organism-based; conditions: in vivo
Brain [22] = experiment: Biodistribution in Sprague-Dawley rat rest of brain at 37 MBq, iv measured 60 mins post injection; assay type: ADME, organism-based; conditions: in vivo, 1 h
Cerebellum [23] = experiment: Biodistribution in Sprague-Dawley rat cerebellum at 37 MBq, iv measured 15 mins post injection; assay type: ADME, organism-based; conditions: in vivo, 0.25 h
Rattus norvegicus [24] = experiment: Biodistribution in Sprague-Dawley rat cortex (rest) at 37 MBq, iv measured 5 mins post injection; assay type: ADME, organism-based; conditions: in vivo
Rattus norvegicus [25] = experiment: Biodistribution in Sprague-Dawley rat hipothalamus at 37 MBq, iv measured 2 mins post injection; assay type: ADME, organism-based, Hypothalamus; conditions: in vivo
Rattus norvegicus [26] = experiment: Biodistribution in Sprague-Dawley rat cortex (rest) at 37 MBq, iv measured 60 mins post injection; assay type: ADME, organism-based; conditions: in vivo, 1 h
Blood [27] = experiment: Biodistribution in Sprague-Dawley rat blood at 37 MBq, iv measured 5 mins post injection; assay type: ADME, organism-based; conditions: in vivo
Blood [28] = experiment: Biodistribution in Sprague-Dawley rat blood at 37 MBq, iv measured 15 mins post injection; assay type: ADME, organism-based; conditions: in vivo, 0.25 h
Rattus norvegicus [29] = experiment: Biodistribution in Sprague-Dawley rat cortex (front) at 37 MBq, iv measured 15 mins post injection; assay type: ADME, organism-based; conditions: in vivo, 0.25 h
Thalamus [30] = experiment: Biodistribution in Sprague-Dawley rat thalamus at 37 MBq, iv measured 30 mins post injection; assay type: ADME, organism-based; conditions: in vivo, 0.5 h; how it was run: as §1
Cerebellum [31] = experiment: Biodistribution in Sprague-Dawley rat cerebellum at 37 MBq, iv measured 60 mins post injection; assay type: ADME, organism-based; conditions: in vivo, 1 h
Cerebellum [32] = experiment: Biodistribution in Sprague-Dawley rat cerebellum at 37 MBq, iv measured 30 mins post injection; assay type: ADME, organism-based; conditions: in vivo, 0.5 h
Brain [33] = experiment: Biodistribution in Sprague-Dawley rat rest of brain at 37 MBq, iv measured 2 mins post injection; assay type: ADME, organism-based; conditions: in vivo
Hippocampus [34] = experiment: Biodistribution in Sprague-Dawley rat hippocampus at 37 MBq, iv measured 60 mins post injection; assay type: ADME, organism-based; conditions: in vivo, 1 h
Striatum [35] = experiment: Biodistribution in Sprague-Dawley rat striatum at 37 MBq, iv measured 5 mins post injection; assay type: ADME, organism-based; conditions: in vivo
Thalamus [36] = experiment: Biodistribution in Sprague-Dawley rat thalamus at 37 MBq, iv measured 2 mins post injection; assay type: ADME, organism-based; conditions: in vivo
Brain [37] = experiment: Biodistribution in Sprague-Dawley rat rest of brain at 37 MBq, iv measured 5 mins post injection; assay type: ADME, organism-based; conditions: in vivo
Cerebellum [38] = experiment: Biodistribution in Sprague-Dawley rat cerebellum at 37 MBq, iv measured 2 mins post injection; assay type: ADME, organism-based; conditions: in vivo
Striatum [39] = experiment: Biodistribution in Sprague-Dawley rat striatum at 37 MBq, iv measured 2 mins post injection; assay type: ADME, organism-based; conditions: in vivo
Hippocampus [40] = experiment: Biodistribution in Sprague-Dawley rat hippocampus at 37 MBq, iv measured 30 mins post injection; assay type: ADME, organism-based; conditions: in vivo, 0.5 h
Rattus norvegicus [41] = experiment: Biodistribution in Sprague-Dawley rat hipothalamus at 37 MBq, iv measured 15 mins post injection; assay type: ADME, organism-based, Hypothalamus; conditions: in vivo, 0.25 h; how it was run: as §1
Thalamus [42] = experiment: Biodistribution in Sprague-Dawley rat thalamus at 37 MBq, iv measured 60 mins post injection; assay type: ADME, organism-based; conditions: in vivo, 1 h; how it was run: as §1
Cerebellum [43] = experiment: Biodistribution in Sprague-Dawley rat cerebellum at 37 MBq, iv measured 5 mins post injection; assay type: ADME, organism-based; conditions: in vivo
Brain [44] = experiment: Biodistribution in Sprague-Dawley rat rest of brain at 37 MBq, iv measured 30 mins post injection; assay type: ADME, organism-based; conditions: in vivo, 0.5 h
Striatum [45] = experiment: Biodistribution in Sprague-Dawley rat striatum at 37 MBq, iv measured 60 mins post injection; assay type: ADME, organism-based; conditions: in vivo, 1 h
Blood [46] = experiment: Biodistribution in Sprague-Dawley rat blood at 37 MBq, iv measured 30 mins post injection; assay type: ADME, organism-based; conditions: in vivo, 0.5 h

Cc1nc(O[11CH3])ccc1-c1cccc2c(N)c3c(nc12)CN(C1CCC1)C3=O
4.12: logD [1]

CC(NCCC(c1ccccc1)c1ccccc1)c1ccc(O[11CH3])c(Cl)c1 (racemic)
3.2: logD [1]
0.09 % ID/g: Drug uptake (Blood [46])
0.12 % ID/g: Drug uptake (Thalamus [2]) | Drug uptake (Rattus norvegicus [6]) | Drug uptake (Striatum [19]) | Drug uptake (Striatum [20]) | Drug uptake (Cerebellum [23]) | Drug uptake (Blood [27]) | Drug uptake (Thalamus [30]) | Drug uptake (Brain [44])
0.13 % ID/g: Drug uptake (Rattus norvegicus [3]) | Drug uptake (Rattus norvegicus [4]) | Drug uptake (Rattus norvegicus [7]) | Drug uptake (Rattus norvegicus [9]) | Drug uptake (Rattus norvegicus [10]) | Drug uptake (Thalamus [11]) | Drug uptake (Blood [12]) | Drug uptake (Rattus norvegicus [24]) | Drug uptake (Rattus norvegicus [26]) | Drug uptake (Cerebellum [32]) | Drug uptake (Cerebellum [38])
0.11 % ID/g: Drug uptake (Rattus norvegicus [14]) | Drug uptake (Brain [15]) | Drug uptake (Rattus norvegicus [17]) | Drug uptake (Brain [22]) | Drug uptake (Rattus norvegicus [25]) | Drug uptake (Cerebellum [31]) | Drug uptake (Hippocampus [34]) | Drug uptake (Striatum [35]) | Drug uptake (Brain [37]) | Drug uptake (Hippocampus [40]) | Drug uptake (Striatum [45])
0.18 % ID/g: Drug uptake (Blood [18])
0.1 % ID/g: Drug uptake (Rattus norvegicus [8]) | Drug uptake (Hippocampus [16]) | Drug uptake (Hippocampus [21]) | Drug uptake (Brain [33]) | Drug uptake (Thalamus [36]) | Drug uptake (Striatum [39]) | Drug uptake (Rattus norvegicus [41])
0.14 % ID/g: Drug uptake (Rattus norvegicus [13]) | Drug uptake (Rattus norvegicus [29]) | Drug uptake (Thalamus [42]) | Drug uptake (Cerebellum [43])
0.08 % ID/g: Drug uptake (Hippocampus [5])
0.87 % ID/g: Drug uptake (Blood [28])
